{"source": "paper PMC11349029", "about": "(Science translational medicine, 2016)", "key": {"[1]": {"system": "AR55Q (polyQ-AR)", "experiment": "Western blotting of upper AR isoform in HEK293T cells", "type": "cell-based, human", "conditions": "for accumulation of the upper AR isoform (p21Cip1 experiments) / effect on upper AR isoform upon overexpression of wtCDK2: HEK293T AR55Q; for accumulation of the upper AR isoform (p21Cip1 experiments): 5 or 100 nM OA, 10 μM forskolin, 100 nM PACAP, 24 hours; for effect on upper AR isoform upon overexpression of wtCDK2: 10 μM forskolin or 100 nM PACAP; for mobility of S96A and S96D phosphomutants: HEK293T, AR55Q-S96A, AR55Q-S96D, 100 nM PACAP (5 hours), SDS-PAGE, n = 4"}, "[2]": {"system": "AR112Q (polyQ-AR)", "experiment": "PolyQ-AR aggregation in PC12 cells", "type": "cell-based, rat PC12 cells", "conditions": "doxycycline 10 μg/ml, 10 nM DHT, 10 μM forskolin, 24 hours, n = 3"}, "[3]": {"system": "cAMP", "experiment": "cAMP levels in vivo", "parameters": "species or system mouse", "conditions": "fig. S21; intranasal"}, "[4]": {"system": "p21^Cip1", "experiment": "p21Cip1 expression in cells", "type": "cell-based", "conditions": "fig. S13, A to D"}, "[5]": {"system": "AR55Q phosphorylated at Ser^96", "experiment": "Western blotting of Ser96-phosphorylated AR in HEK293T cells", "type": "cell-based, human", "conditions": "10 μM forskolin or 100 nM PACAP, 5 hours, n = 5 to 10", "how_it_was_run": "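HEK293T cells expressing AR55Q or AR55Q-S96A were treated with 10 μM forskolin or 100 nM PACAP for 5 hours. Lysates were run on 7% SDS-PAGE and blotted to nitrocellulose. Blots were probed with antibodies to Ser96-phosphorylated and total AR and detected by chemiluminescence or infrared imaging. n = 9 to 10 and 5 independent experiments.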"}, "[6]": {"system": "CDK2/p21^Cip1", "experiment": "Binding of CDK2 to p21Cip1 in SBMA cells", "type": "cell-based", "conditions": "fig. S13E"}, "[7]": {"system": "polyQ-AR", "experiment": "PolyQ-AR aggregation in HEK293T cells", "type": "cell-based, human", "conditions": "high–molecular weight species in stacking gel, SDS-PAGE; fig. S18"}, "[8]": {"conditions": "cited from earlier work"}, "[9]": {"system": "SBMA MN-1 cells", "experiment": "Trypan blue assay in MN-1 cells", "type": "cell-based, mouse", "conditions": "MN-1 cells expressing AR100Q, 100 nM PACAP, 96 hours, n = 8", "how_it_was_run": "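MN-1 cells stably expressing AR100Q were grown in DMEM with 10% FBS, 2 mM L-glutamine and gentamicin 0.05 mg/ml at 37°C, 5% CO2. Cells were given DHT plus vehicle or 100 nM PACAP for 96 hours.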"}, "[10]": {"system": "AC/PKA pathway", "conditions": "cited from earlier work"}, "[11]": {"system": "SBMA MN-1 cells", "experiment": "Caspase 3 assay in MN-1 cells", "type": "cell-based, mouse", "conditions": "SBMA MN-1 cells (AR65Q), 48 hours"}, "[12]": {"system": "cAMP (EPAC biosensor), SBMA MN-1 cells", "experiment": "BRET cAMP biosensor assay in MN-1 cells", "type": "cell-based, mouse", "conditions": "SBMA MN-1 cells (AR65Q); different concentrations of PACAP, 20 min; n = 4", "how_it_was_run": "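MN-1 cells were transfected with an EPAC cAMP BRET biosensor (Renilla luciferase N-terminal, YFP C-terminal) 24 h after seeding. After another 24 h they were replated at 80,000 cells/well in phenol red–free MEM with 2% FBS, 10 mM Hepes and 2 mM glutamine, with or without 10 nM DHT for 24 h. Wells were read in PBS (Ca/Mg, 0.003% ascorbic acid) with 5 μM coelenterazine h for about 20 min after agonist; cAMP binding lowers the signal.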"}, "[13]": {"conditions": "cited from earlier work", "remark": "listed apart in the source"}, "[14]": {"system": "AR55Q (polyQ-AR)", "experiment": "PolyQ-AR accumulation and turnover in HEK293T cells", "type": "cell-based, human", "how_it_was_run": "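AR55Q was expressed in HEK293T cells (DMEM, 10% heat-inactivated FBS, 2 mM L-glutamine, 37°C, 5% CO2) by polyethylenimine transfection the day after plating. For turnover, cells got cycloheximide 10 μg/ml plus 10 μM forskolin; separately, empty vector or wtPKA plus 10 μM MG132 for 5 h. AR was immunoblotted after 7% SDS-PAGE against a β-tubulin loading control.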"}, "[15]": {"system": "PAC1 receptor", "conditions": "cited from earlier work"}, "[16]": {"system": "AR", "conditions": "cited from earlier work"}, "[17]": {"system": "healthy male subjects", "conditions": "cited from earlier work"}, "[18]": {"system": "animal models of AD, PD and HD", "conditions": "cited from earlier work"}, "[19]": {"system": "polyQ-AR", "experiment": "Atomic force microscopy of polyQ-AR oligomers", "type": "cell-based", "conditions": "Sf9 insect cells; 10 nM DHT and 10 μM forskolin, 24 hours; n = 15 to 25"}, "[20]": {"system": "AR100Q (polyQ-AR)", "experiment": "Western blotting of upper AR isoform in MN-1 cells", "type": "cell-based, mouse motor neuron–derived MN-1 cells", "conditions": "10 μM forskolin (5 hours); n = 3"}, "[21]": {"system": "AR100Q (polyQ-AR)", "experiment": "Western blotting of upper AR isoform in primary cortical neurons", "type": "cell-based, rat primary cortical neurons", "conditions": "10 μM forskolin (5 hours); n = 4", "how_it_was_run": "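Cortical neurons came from embryonic day 18 Sprague-Dawley rats, dissociated with papain/DNase/cysteine and plated at 40,000 cells/cm² on poly-L-lysine in Neurobasal/B-27/GlutaMAX. At 6–7 DIV they were transduced with lentivirus (MOI 10) expressing AR24Q or AR100Q plus EGFP. Neurons were treated with 10 μM forskolin for 5 h, and AR upper and lower isoforms were immunoblotted with loading controls; n = 4.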"}}, "note": "Residues, ends and D or L forms follow the SMILES beside them. No end group written: not given here. *: point of attachment. Cbz = O=C(OCc1ccccc1)*", "data": [{"molecule": "CC[C@H](CO)Nc1nc(NCc2ccccc2)c2ncn(C(C)C)c2n1", "note": "[Roscovitine, roscovitine]", "values": [{"measurement": "accumulation of the upper isoform of polyQ-AR, phosphatase/kinase inhibitors", "setting": "[1]; HEK293T expressing AR55Q, fig. S5, S6", "result": "specifically decreased the accumulation"}]}, {"molecule": "pituitary adenylyl cyclase activating polypeptide [PACAP]", "values": [{"measurement": "polyQ-AR aggregation, PC12 cells", "setting": "[2]", "result": "reduced"}, {"measurement": "cAMP production in vivo, PACAP", "setting": "[3]", "result": "induces cAMP production in vivo"}, {"measurement": "expression of p21Cip1", "setting": "[4]", "result": "induced the expression"}, {"measurement": "amount of polyQ-AR phosphorylated at Ser96", "setting": "[5]", "result": "significantly reduced"}, {"measurement": "binding of CDK2 to p21Cip1", "setting": "[6]", "result": "increased the binding"}, {"measurement": "accumulation of the upper AR isoform (p21Cip1 experiments)", "setting": "[1]; n = 3", "result": "decreased accumulation"}, {"measurement": "effect on upper AR isoform upon overexpression of wtCDK2", "setting": "[1]; 5 hours, n = 3", "result": "blocked"}, {"measurement": "reduction of the accumulation of the upper isoform of polyQ-AR", "setting": "[1]; HEK293T expressing AR55Q, 10 nM DHT and 100 nM PACAP, 5 hours, n = 9", "result": 35, "unit": "%"}, {"measurement": "mobility of S96A and S96D phosphomutants", "setting": "[1]", "result": "not affected"}, {"measurement": "polyQ-AR aggregation, HEK293T cells", "setting": "[7]", "result": "reduced"}, {"measurement": "penetration into target tissues", "setting": "[8]", "result": "scarce penetration into target tissues"}, {"measurement": "cell death", "setting": "[9]", "result": "significantly reduced"}, {"measurement": "activation of AC", "setting": "[10]", "result": "potent activator"}, {"measurement": "caspase 3 activity, PACAP", "setting": "[11]; 100 nM PACAP, n = 3, through activation of PKA", "result": "significantly reduced"}, {"measurement": "dose dependence of cAMP release", "setting": "[12]", "result": "dose-dependent"}, {"measurement": "degradation in the blood", "setting": "[13]", "result": "rapidly degraded in the blood"}, {"measurement": "metabolic stability", "setting": "[13]", "result": "poor metabolic stability"}]}, {"molecule": "CC(C)C[C@@H](C=O)NC(=O)[C@H](CC(C)C)NC(=O)[C@H](CC(C)C)NC(=O)OCc1ccccc1", "note": "[MG132] (Cbz-Leu-Leu-Leu-aldehyde)", "values": [{"measurement": "effect of PKA and OA on polyQ-AR", "setting": "[14]; HEK293T AR55Q, 10 μM MG132 (5 hours), n = 3", "result": "abolished"}]}, {"molecule": "C=C1[C@@H](O)[C@@H]2O[C@]3(CC[C@H](/C=C/[C@@H](C)[C@@H]4CC(C)=C[C@@]5(O[C@H](C[C@@](C)(O)C(=O)O)CC[C@H]5O)O4)O3)CC[C@H]2O[C@@H]1[C@@H](O)C[C@H](C)[C@H]1O[C@@]2(CCCCO2)CC[C@H]1C", "note": "[Okadaic acid]", "values": [{"measurement": "expression of p21Cip1", "setting": "[4]", "result": "induced the expression"}, {"measurement": "binding of CDK2 to p21Cip1", "setting": "[6]", "result": "increased the binding"}, {"measurement": "accumulation of the upper AR isoform (p21Cip1 experiments)", "setting": "[1]; n = 3", "result": "decreased accumulation"}]}, {"molecule": "acetyl–[Ala^15, Ala^20]PACAP1–38–propylamide [Peptide 6]", "values": [{"measurement": "PAC1 receptor agonism", "setting": "[15]", "result": "superagonist"}]}, {"molecule": "vasoactive intestinal peptide (HSDAVFTDNYTRLRKQMAVKKYLNSILN; ends and bridges not checked; UniProt P01282 125-152, looked up) [VIP]", "values": [{"measurement": "accumulation of the upper isoform of polyQ-AR, VIP", "setting": "[1]; fig. S3", "result": "does not modify"}, {"measurement": "activation of AC", "setting": "[10]", "result": "reduced ability to activate AC"}]}, {"molecule": "C[C@]12CCC(=O)C[C@@H]1CC[C@@H]1[C@@H]2CC[C@]2(C)[C@@H](O)CC[C@@H]12", "note": "[DHT, dihydrotestosterone]", "values": [{"measurement": "accumulation of the upper AR isoform, increase", "setting": "[1]", "result": "about 1.2 fold"}, {"measurement": "AR stabilization", "setting": "[16]", "result": "stabilizes"}]}, {"molecule": "PACAP38: main PACAP peptide in mammals (137061-48-4, Calbiochem)", "values": [{"measurement": "tolerability, intranasal administration", "setting": "[17]", "result": "well tolerated"}, {"measurement": "stimulation of cAMP production", "setting": "[10]; general statement in discussion, no reference given", "result": "stimulate cAMP production"}, {"measurement": "neuroprotective effects", "setting": "[18]", "result": "strong neuroprotective effects"}]}, {"molecule": "C=C[C@@]1(C)CC(=O)[C@]2(O)[C@@]3(C)[C@@H](O)CCC(C)(C)[C@@H]3[C@H](O)[C@H](OC(C)=O)[C@@]2(C)O1", "note": "[forskolin]", "values": [{"measurement": "polyQ-AR aggregation, PC12 cells", "setting": "[2]", "result": "reduced"}, {"measurement": "shift from annular to fibrillar oligomers caused by polyQ expansion", "setting": "[19]", "result": "reversed"}, {"measurement": "expression of p21Cip1", "setting": "[4]", "result": "induced the expression"}, {"measurement": "amount of polyQ-AR phosphorylated at Ser96", "setting": "[5]", "result": "significantly reduced"}, {"measurement": "binding of CDK2 to p21Cip1", "setting": "[6]", "result": "increased the binding"}, {"measurement": "accumulation of the upper AR isoform (p21Cip1 experiments)", "setting": "[1]; n = 3", "result": "decreased accumulation"}, {"measurement": "effect on upper AR isoform upon overexpression of wtCDK2", "setting": "[1]; 5 hours, n = 3", "result": "blocked"}, {"measurement": "accumulation of the upper isoform of polyQ-AR", "setting": "[1]; HEK293T expressing AR55Q, 10 nM DHT and 10 μM forskolin, 5 hours, n = 3", "result": "decreased the accumulation"}, {"measurement": "mobility of S96A and S96D phosphomutants", "setting": "[1]", "result": "not affected"}, {"measurement": "upper-isoform accumulation of polyQ-AR, MN-1 cells", "setting": "[20]", "result": "decreased"}, {"measurement": "polyQ-AR aggregation, HEK293T cells", "setting": "[7]", "result": "reduced"}, {"measurement": "reduction of polyQ-AR accumulation", "setting": "[14]; HEK293T AR55Q, 10 μM forskolin, cycloheximide 10 μg/ml, n = 5", "result": 80, "unit": "%"}, {"measurement": "AR transcript levels", "setting": "[14]; fig. S19C", "result": "without altering"}, {"measurement": "caspase 3 activity, forskolin", "setting": "[11]; 10 μM forskolin, n = 6 to 9", "result": "significant decrease"}, {"measurement": "upper-isoform accumulation of polyQ-AR, primary rat cortical neurons", "setting": "[21]", "result": "decreased"}]}]}
